From ChEMBL document CHEMBL1125218, “Substituted 2-(aminomethyl)piperidines: a novel class of selective protein kinase C inhibitors” (J Med Chem, 1991) come the findings set out here.

In assay [1] the target is T1, Protein kinase C, PKC; classical (Rattus norvegicus, UniProt P05696+P68403+P63319). Put plainly: In vitro inhibition of [32P] incorporation into histones by rat brain partially purified Protein kinase C in the presence of PMA, [Ca2+] and phosphatidylserine. The essentials:
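Partially purified rat brain PKC activated by PMA, Ca²⁺ and phosphatidylserine. Read-out is inhibition of ³²P incorporation into histones. Some values are extrapolated.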

Assay [2] has as its target cAMP-dependent protein kinase catalytic subunit alpha (Rattus norvegicus) (UniProt P27791). Put plainly: In vitro inhibition of cAMP-dependent kinase Protein kinase A isolated from rat brain by 100 uM. The essentials:
(§1)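 PKA catalytic subunit at 4 ng/mL in 20 mM Tris with 10 μM histone, 100 μM dibutyryl-cAMP and 100 μM [³²P]ATP. Percent inhibition measured at 100 μM test compound.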

For assay [3], the target named is T1, Protein kinase C, PKC; classical. The assay can be described thus: Inhibition of PMA and [Ca2+] induced 32P incorporation into histones by partially purified rat brain Protein kinase C. The essentials: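 Partially purified rat brain PKC activated by PMA, Ca²⁺ and phosphatidylserine. Read-out is inhibition of ³²P incorporation into histones. IC50 taken from concentration-inhibition curves run up to 100 μM inhibitor. Some values are extrapolated.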

Assay [4] concerns the target cAMP-dependent protein kinase catalytic subunit alpha (Rattus norvegicus) (UniProt P27791). Put plainly: (§2) Inhibition of cAMP-dependent kinase PKA(Protein kinase A) catalytic subunit at 100 uM. The essentials: as §1
Assay [5] deals with cAMP-dependent protein kinase catalytic subunit alpha (Rattus norvegicus, UniProt P27791). Described as §2.
Assay [6] deals with T2, Protein kinase C alpha type (Rattus norvegicus, UniProt P05696). Put plainly: Effect of Phosphatidylserine on inhibition of Protein kinase C alpha.
The target in assay [7] is T2, Protein kinase C alpha type. Put plainly: Inhibition of [3H]-phorbol dibutyrate binding to Protein kinase C alpha.
In assay [8] the target is cAMP-dependent protein kinase catalytic subunit alpha (Rattus norvegicus) (UniProt P27791). Put plainly: Inhibition of cAMP-dependent kinase PKA (Protein kinase A) catalytic subunit at 100 uM. In a few lines:
as §1

One may read the IC50 as the concentration needed to halve the response being measured. For orientation: inhibition means the percentage by which the read-out fell short of the control. Higher therefore signals a response far below the control. Turning to `CCCCCCCCCCCCCCCCC(=O)N1CCCCC1CNC(=O)[C@@H](N)CCCCN` (some centres not stated), the concentration for half-maximal inhibition (IC50) in assay [1] is 46 µM. In assay [2], this molecule came in with an inhibition of 0%.
Consider `CCCCCCCCCCCCC(=O)N1CCCCC1CNC(=O)[C@@H](N)CCSC` (some centres not stated), for which, in assay [1], the IC50 stood at 159 µM. In addition, in assay [2], the inhibition came out at 0%.
Regarding `CCCCCCCCCCCCCCCC(=O)N1CCCCC1CNC(=O)[C@@H](N)CCCCN` (some centres not stated), in assay [1], the IC50 was 45 µM. The molecule also displayed an inhibition in assay [2] of 0%.
As for `CCCCCCCCCCCCC(=O)N1CCCCC1CNC(=O)CN` (configuration not stated), the IC50 in assay [1] worked out at 51 µM. Also, the inhibition in assay [2] amounted to 0%.
As for `CCCCCCCCCCCCCCCCCC(=O)N1CCCCC1CNC(=O)[C@@H](N)CCCCN` (some centres not stated), the IC50 in assay [1] was 36 µM. In assay [2], this molecule yielded an inhibition of 38%.
In the case of `CCCCCCCCCCCCCC(=O)N1CCCCC1CNC(=O)[C@@H](N)CCCCN` (some centres not stated), the IC50 in assay [1] turned out to be 48 µM. The molecule further had an inhibition in assay [2] of 0%.
For `CCCCCCCCCCCCC(=O)N1CCCCC1CNC(=O)[C@@H](N)CCC(N)=O` (some centres not stated), in that order: 72 µM and 0%.
In assay [2], `CCCCCCCCCCCCC(=O)N1CCCCC1CNC(=O)[C@@H](N)CCC(=O)O` (some centres not stated) returned an inhibition of 0%.
In the case of `CCCCCCCCCCCC(=O)N1CCCCC1CNC(=O)[C@@H](N)CCCCN` (some centres not stated), the concentration for half-maximal inhibition (IC50) in assay [1] came to 102 µM. Moreover, the inhibition in assay [2] came to 0%.
On to `CCCCCCCCCCCCC(=O)N1CCCCC1CNC(=O)[C@@H](N)CC(C)C` (some centres not stated), for which the IC50 in assay [3] is 154 µM. The molecule also came in with an inhibition in assay [4] of 0%.
Take `CCCCCCCCCCCCC(=O)N1CCCCC1CNC(=O)[C@@H](N)CCCN` (some centres not stated): the IC50 in assay [1] turned out to be 23 µM. For the same molecule, the inhibition in assay [2] stood at 0%.
Regarding `CCCCCCCCCCCCC/C=C/[C@@H](O)[C@@H](N)CO` [SPHINGOSINE], the IC50 was 57 µM in assay [1] and 98 µM in assay [5].
For the molecule `CCCCCCCCCCC(=O)N1CCCCC1CNC(=O)[C@@H](N)CCCCN` (some centres not stated), the concentration for half-maximal inhibition (IC50) in assay [1] came out at 299 µM. This molecule also gave an inhibition in assay [2] of 0%.
In general, Ki refers to the equilibrium dissociation constant of an inhibitor or competing ligand from its target. Turning to `CCCCCCCCCCCCC(=O)N1CCCCC1CNC(=O)[C@@H](N)CCCCN` (some centres not stated), the affinity in assay [6], expressed as Ki, was 12 µM. In addition, the IC50 in assay [7] stood at 23 µM; in assay [1], 20 µM. This molecule also returned an inhibition in assay [2] of 0%.
As for `CCCCCCCCCCCCC(=O)N1CCCCC1CNC(=O)[C@H](N)CCCCN` (some centres not stated), the IC50 in assay [1] is 34 µM. In assay [2], this molecule had an inhibition of 0%.
`CCCCCCC(=O)N1CCCCC1CNC(=O)[C@@H](N)CCCCN` (some centres not stated) yielded an inhibition in assay [2] of 0%.
Regarding `CCCCCCCCCCCCC(=O)N1CCCCC1CNC(=O)[C@@H](N)CCC(=O)OCc1ccccc1` (some centres not stated), in assay [1], the IC50 is 92 µM. The same molecule returned an inhibition in assay [2] of 0%.
Turning to `CCCCCCCCC(=O)N1CCCCC1CNC(=O)[C@@H](N)CCCCN` (some centres not stated), in assay [2], the inhibition amounted to 0%.
Take `CCCCCCCCCCCCC(=O)N1CCCCC1CNC(=O)[C@@H](N)Cc1ncc[nH]1` (some centres not stated): the IC50 in assay [1] stood at 60 µM. The molecule further registered an inhibition in assay [2] of 0%.
For the molecule `CCCCCCCCCCCCC(=O)N1CCCCC1CNC(=O)[C@@H](N)CCCN=C(N)N` (some centres not stated), the half-maximal inhibitory concentration (IC50) in assay [1] turned out to be 72 µM. This molecule also had an inhibition in assay [2] of 0%.
`CCCCCCCCCCCCCC(=O)N1CCCCC1CN` (configuration not stated) displayed an IC50 in assay [3] of 36 µM. Besides, in assay [8], the inhibition amounted to 46%.
Take `CCCCCCCCCCCCC(=O)N1CCCCC1CNC(=O)[C@H](C)N` (some centres not stated): in assay [1], the IC50 amounted to 52 µM. Also, the inhibition in assay [2] stood at 0%.
In the case of `CCCCCCCCCCCCCCC(=O)N1CCCCC1CNC(=O)[C@@H](N)CCCCN` (some centres not stated), the IC50 in assay [3] stood at 38 µM. Moreover, the inhibition in assay [4] was found to be 0%.
Turning to `CCCCCCCCCCCCC(=O)N1CCCCC1CNC(=O)[C@@H](N)CO` (some centres not stated), the IC50 in assay [1] was determined as 45 µM. The same molecule returned an inhibition in assay [2] of 0%.
